Compounds with a hit are over-represented: about 4.8% of the library has one in this group of screens.
SKKanGAS inh: S. pyogenes SKKanGAS growth inhibitors in kanamycin, primary screen, streptokinase expression inhibitor project, SKKanGAS strain, BacTiter-Glo luminescence | 6 h | inhibition, % at 7.5 µM | 300,000 tested, 1.3% active | AID 1662, 2009;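 active = mean replicate score, as percent of positive control median, at least 50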;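 also: strain carries kanamycin resistance gene driven by streptokinase promoter and grows in 40 µg/ml kanamycin; loss of luminescence reflects streptokinase promoter inhibition or plain growth inhibition; 0% = median of DMSO wells and 100% = positive control at its reference dose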
CSC inhib: cancer stem cell viability inhibitors, primary screen, luminescence; cancer stem cell-like cells viability; inhibition, % at 7.5 µM; 300,000 tested, 1.1% active; in the data active = inhibition above about 75%; tested in HMLE shEcad cells
UPR CHOP act: activators of apoptotic CHOP UPR arm, primary screen, cell-based, CHO-CHOP luciferase reporter, luminescence, uHTS; activation, % at 10 µM; UPR activation; percent of tunicamycin response over DMSO baseline; 330,000 tested, 0.34% active;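 active = at 10 µM dose, activation of 40% or more, normalized to positive control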;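 also: 100% = tunicamycin at 10 µg/mL and 0% = DMSO alone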
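Assay system: CHO cells with stable CHOP pathway luciferase reporter; Buffer or medium: F12 plus 10% serum; Times: 16-18 h cell attachment, then 6 h compound exposure, 37 °C; Signal: luciferase luminescence; Read-out basis: percent activation relative to tunicamycin control; Control set: tunicamycin high control, DMSO low control.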
UPR XBP1 act: activators of adaptive XBP1 UPR arm, primary screen, cell-based, CHO-XBP1 luciferase reporter, luminescence, uHTS; activation, % at 20 µM; IRE1-XBP1 UPR activation; percent of tunicamycin response, DMSO as zero; 330,000 tested, 0.33% active; AID 463104, 2010;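 active = versus positive control, 20 µM dose yields 30% or more activation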;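 also: 100% = tunicamycin at 10 µg/mL and 0% = DMSO only wells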
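assay system = CHO-XBP1 luciferase reporter cells | amount = 1000 cells/well | buffer or medium = F12 plus 10% FBS | compound dosing = single point, 20 µM final compound, 1% DMSO | incubation = 16-18 h cell attachment at 37 °C, then 6 h compound exposure | detection = Steady-Glo luminescence read | controls = tunicamycin 10 µg/mL and vehicle-only wells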
Beta apoptosis: inhibitors of cytokine-induced beta cell apoptosis, primary screen, luminescence; INS-1E cytokine-induced death, ATP luminescence, 48 h; percent of positive-control rescue, neutral wells zero; protection from apoptosis, % (no concentration beside the values); 300,000 tested, 0.8% active;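 active = Every replicate reaches about 75%, or at least half do and their mean reaches it too, limit read from the data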;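 also: 0% = cytokine-treated negative control wells and 100% = positive control rescue; higher means more ATP so stronger rescue from cytokine killing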
Mdm2 MdmX PPI: inhibitors of human Mdm2-MdmX association, primary screen, cell-based, luminescence, split luciferase, SaOS-2, uHTS; inhibition, % at 8 µM; SaOS-2 split-luciferase Mdm2/MdmX complementation; 330,000 tested, 3% active;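 active = inhibition of at least 50% at 8 µM in the primary screen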
Target sequence (O15151 whole entry, looked up): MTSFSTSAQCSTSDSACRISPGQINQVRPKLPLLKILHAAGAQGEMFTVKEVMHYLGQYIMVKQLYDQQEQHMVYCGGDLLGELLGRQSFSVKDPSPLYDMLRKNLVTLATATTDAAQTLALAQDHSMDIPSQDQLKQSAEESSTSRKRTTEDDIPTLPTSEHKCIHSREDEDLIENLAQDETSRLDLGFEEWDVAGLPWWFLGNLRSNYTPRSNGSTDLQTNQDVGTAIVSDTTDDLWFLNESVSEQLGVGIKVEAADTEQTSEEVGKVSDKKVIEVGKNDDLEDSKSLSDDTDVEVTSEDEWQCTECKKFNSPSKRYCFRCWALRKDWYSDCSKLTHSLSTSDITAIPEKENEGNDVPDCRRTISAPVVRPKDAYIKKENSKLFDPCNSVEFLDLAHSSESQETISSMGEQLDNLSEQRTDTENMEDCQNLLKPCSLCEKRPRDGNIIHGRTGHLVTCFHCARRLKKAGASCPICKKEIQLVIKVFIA
Target sequence (Q00987 whole entry, looked up): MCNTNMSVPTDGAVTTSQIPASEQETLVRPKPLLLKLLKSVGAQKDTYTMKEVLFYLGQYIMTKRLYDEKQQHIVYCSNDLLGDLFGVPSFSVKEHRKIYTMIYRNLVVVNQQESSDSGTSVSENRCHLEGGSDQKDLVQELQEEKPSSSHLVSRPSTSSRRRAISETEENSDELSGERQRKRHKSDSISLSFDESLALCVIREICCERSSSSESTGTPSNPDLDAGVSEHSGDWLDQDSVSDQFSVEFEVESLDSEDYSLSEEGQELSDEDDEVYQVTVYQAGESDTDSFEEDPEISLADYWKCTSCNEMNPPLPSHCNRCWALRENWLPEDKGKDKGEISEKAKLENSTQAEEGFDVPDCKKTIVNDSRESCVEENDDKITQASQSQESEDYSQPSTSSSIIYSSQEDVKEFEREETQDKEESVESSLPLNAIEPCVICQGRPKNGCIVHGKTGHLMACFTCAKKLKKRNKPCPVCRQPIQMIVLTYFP
Mdm2-MdmX conf: Mdm2-MdmX complex disruptors, retested hits, confirmation, luminescence, single concentration; inhibition, % at 8 µM; shares compounds with Mdm2 MdmX PPI; Mdm2-MdmX binding, luminescent assay; 10,000 tested, 55% active; in the data active = inhibition above about 40%
Full FLuc ctr: full-length luciferase signal inhibition, confirmation, counter-screen for Mdm2/MdmX interaction inhibitor project, cell-based, single concentration, SaOS-2. shares compounds with Mdm2 MdmX PPI. SaOS-2 full-length luciferase counterscreen, luminescence. inhibition, % at 8 µM. 6,200 tested, 77% active. AID 504607, 2011;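 active = mean inhibition at 8 µM reaching about 37%, which flags the compound as non-specific, limit read from the data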;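 also: p53-null SaOS-2 cells with luciferase driven by a doxycycline-inducible promoter; compound on cells about two nights before reading with doxycycline added after day one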
Starred values were filed as active, the others as inactive; . = no result given; ! = not confirmed by another sample.

SMILES | SKKanGAS inh | CSC inhib | UPR CHOP act | UPR XBP1 act | Beta apoptosis | Mdm2 MdmX PPI | Mdm2-MdmX conf | Full FLuc ctr
CC1=C(C(=O)OCc2ccccc2)C(c2cccc([N+](=O)[O-])c2)NC(=O)N1 (stereo unspecified) | -0.1 | -9.8 | -0.1 | -2.5 | -5.3 | 27.3 | . | .
O=C(O)CCCCCN1C(=O)/C(=C\c2cn(-c3ccccc3)nc2-c2cccs2)SC1=S | 90.7* | 103.2* | 2.8 | -1.4 | 0.7 | 51.2* | 29.0 | .
CCN1C(=O)[C@@H]2[C@@H](c3ccc(-c4ccc(Cl)c(Cl)c4)c(OC)c3)N3CCC[C@@]3(C(=O)OC)[C@@H]2C1=O | . | 26.6 | -1.2 | 0.9 | -1.5 | 67.3* | 23.1 | .
COc1ccc2cc1Oc1ccc(cc1)C[C@H]1c3c(cc4c(c3Oc3cc5c(cc3OC)CCN(C)[C@@H]5C2)OCO4)CCN1C | 1.7 | 3.9 | -0.3 | -4.5 | . | 100.4* | 86.8* | 31.6
CCOC(=O)c1c(CSc2ccc(CC)cc2)oc2ccc(O)c(CN(C)C)c12 | 0.9 | 81.5* | 1.4 | 25.4 | 4.0 | 86.0* | 44.1* | 62.8*
CCOC(=O)c1[nH]c(C)c(C(=O)N2CCc3ccccc32)c1C | -15.9 | 46.7 | -0.8 | 24.4 | 18.7 | 63.0* | 57.2* | 81.8*
COc1ccc(OC)c(Nc2nc(N)nc(CCl)n2)c1 | -0.3 | -3.5 | 22.4 | -2.8 | -5.6 | 81.6* | 84.0* | 40.7*
COC(=O)[C@@]1(Cc2ccc(OC)cc2)[C@@H]2[C@@H](CC(=O)[C@H]2CC(=O)C(=O)N(C)C)CN1C(=O)c1ccccc1 | -6.8 | 0.9 | -0.5 | 0.3 | -5.8 | 8.9 | . | .
CCCCc1cc(=O)oc2cc(C)cc(OCC(=O)NC(Cc3ccc(Cl)cc3)C(=O)O)c12 (stereo unspecified) | 10.2 | 1.7 | -0.5 | -3.3 | -5.4 | 11.2 | . | .
O=C(CNS(=O)(=O)c1c(Cl)cccc1Cl)N1CCCCCC1 | 2.5 | 15.5 | 1.4 | -4.7 | -1.5 | 0.7 | . | .
COC(=O)[C@@]12CCCCN1[C@H](c1ccc(-c3ccc(Cl)c(Cl)c3)c(OC)c1)[C@H]1C(=O)N(C)C(=O)[C@H]12 | . | . | 0.1 | -0.5 | 15.7 | 65.3* | 41.8* | 44.2*
O=C(CSc1nc2cc(Cl)ccc2c(=O)n1Cc1ccco1)Nc1ccc(S(=O)(=O)N2CCOCC2)cc1 | 14.6 | 3.7 | -1.1 | -0.4 | -6.3 | 14.9 | . | .
CCN1CCCC1CNC(=O)c1cc(N)ccc1OC (stereo unspecified) | -9.8 | -9.6 | 0.8 | -5.4 | . | -29.9 | . | .
CCn1c(=O)cc(SCC(=O)NCc2ccc(C)o2)c2ccccc21 | -2.1 | . | 1.8 | 1.0 | -17.0 | 59.6* | 36.8 | .
COc1cccc(CNC23CC4CC(CC(C4)C2)C3)c1OCc1ccccc1 | -0.4 | 55.1 | -0.4 | -0.7 | 26.2 | 51.9* | 43.0* | 58.6*
CCc1ccc(Nc2nc(N)nc(CSc3nnnn3-c3ccccc3)n2)cc1 | -2.9 | 23.3 | 1.2 | -0.9 | -8.4 | 59.5* | 62.5* | 47.7*
O=C(CNC(=O)C1COc2ccccc2O1)N/N=C\c1cccc(O)c1 (stereo unspecified) | 2.6 | 5.4 | 0.9 | -2.6 | -0.9 | 10.4 | . | .
CN(C)c1ccnc2c[cH-]cc12.[Fe].c1ccc(-[c-]2[c-](-c3ccccc3)[c-](-c3ccccc3)[c-](-c3ccccc3)[c-]2-c2ccccc2)cc1 (stereo unspecified) | 86.0* | -12.8 | 10.6 | 2.7 | 35.5 | 98.4* | 77.5* | 36.8*!
COc1ccc2[nH]c3c(C)c4ccncc4c(C)c3c2c1 | 96.9* | -4.6 | -3.2 | -4.6 | 100.1* | 100.3* | 92.2* | 7.3
Cc1cccc(C(=O)NCC(=O)NCC2COc3ccccc3O2)c1 (stereo unspecified) | -9.1 | -13.4 | 0.8 | -3.2 | 2.9 | 4.4 | . | .
Cc1cc(N/N=C/c2ccc(N(C)C)cc2)nc(NCc2ccccc2)n1 | 0.3 | 23.1 | 5.9 | 2.0 | 14.4 | 40.0 | . | .
CN(C)S(=O)(=O)c1ccc(C(=O)Nc2cc3c(cc2C(=O)O)OCCCO3)cc1 | 11.7 | -3.0 | -1.9 | -5.6 | -5.1 | 8.8 | . | .
NC1(C#Cc2ccc3oc(=O)c(-n4cc(-c5ccsc5)nn4)cc3c2)CCCCC1 | . | 13.6 | 24.8 | 26.2 | -2.1 | 94.0* | 14.8 | .
CCOc1ccc(NC(=O)C(=O)NCCN2CCN(S(=O)(=O)c3ccc(C)cc3)CC2)cc1 | -6.5 | -2.6 | 1.1 | -2.2 | 9.8 | 35.0 | . | .
CC(=O)Oc1ccc(C(=O)Nc2cccc(C(=O)c3cccc(NC(=O)c4ccc(OC(C)=O)cc4)c3)c2)cc1 | 9.4 | 27.0 | 3.3 | -1.8 | 3.3 | 79.3* | 36.9 | 85.5*
SMILES | SKKanGAS inh | CSC inhib | UPR CHOP act | UPR XBP1 act | Beta apoptosis | Mdm2 MdmX PPI | Mdm2-MdmX conf | Full FLuc ctr
CCOc1ccc(S(=O)(=O)N2CCCC(C(=O)N3CCN(CC)CC3)C2)cc1Cl (stereo unspecified) | 0.8 | 30.8 | -0.2 | -2.0 | 3.0 | 9.2 | . | .
CC(C)CC(=O)Nc1nc(-c2ccc(S(=O)(=O)N3CCOCC3)cc2)cs1 | 0.9 | . | 1.0 | -5.0 | . | -11.9 | . | .
COc1ccc(C(=O)N2CCCCCC2)cc1S(=O)(=O)N1CCOCC1 | -2.9 | -5.0 | -0.3 | -5.7 | 1.6 | 17.5 | . | .
CCCCN(CC)CCCNC(=O)c1cc2c(-c3ccc(OC)c(OC)c3)nn(C)c2s1 | 3.5 | -1.9 | 0.9 | 2.6 | -1.5 | 56.5* | 66.7* | 81.9*
COc1ccc(OC)c(-c2nc(C(=O)NC3CCN(Cc4ccccc4)CC3)cc3c2[nH]c2ccccc23)c1 | 26.6 | -0.7 | 4.7 | 4.6 | . | 50.3* | 20.2 | .
O=C1C=C(Nc2ccccc2)c2ccccc2C1=O | 68.1* | . | 34.7 | 6.2 | . | 52.7* | 30.2 | .
CCN(CC)CCn1c(=N)n(CCOc2ccccc2)c2ccccc21 | -4.4 | 41.0 | -0.3 | -0.5 | -1.0 | 50.0* | 60.6* | 62.0*
Cc1nn(Cc2c(Cl)cccc2Cl)c(C)c1NC(=O)c1cc(C(C)C)on1 | -3.6 | 31.1 | 0.5 | -3.2 | 8.4 | 78.8* | 62.4* | 53.8*
O=C(Nc1nc2ccccc2[nH]1)c1ccc(OC(F)F)cc1 | . | 8.0 | 2.0 | -6.4 | 22.3 | -34.9 | . | .
CCCC(=O)N(Cc1cc(=O)[nH]c2ccccc12)c1cccc(C)c1 | 3.6 | -16.6 | -1.5 | -5.7 | 4.2 | -4.8 | . | .
O=C(NCCC(=O)N1CCN(c2ccc(F)cc2)CC1)c1ccco1 | . | . | -0.4 | 0.2 | . | 8.2 | . | .

Screens: PubChem BioAssay, several laboratories
